The source made the active and inactive calls. The rule behind the calls is not given here.
Assays:
[1] = Area under the curve after intravenous administration at a dose of 4 umol/kg; assay type: ADME; details: in vivo
Summary of the method: (§1)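 Male Sprague-Dawley rats, iv dosing. Blood sampled at intervals up to 12 h, plasma drug levels by GC/MS with internal standard and a 2–1000 pmol/mL standard curve in blank blood. AUC from total area of concentration–time curve; iv n = 3 (table values SEM, n = 4–6).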

[2] = Maximum concentration in plasma after administration of 10 umol/kg dose perorally; assay type: ADME, organism-based; set-up: dose 10 umol/kg, route oral; details: po
Summary of the method: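 Male Sprague-Dawley rats starved 18 h, dosed orally. Blood samples over up to 12 h, drug quantified by GC/MS against internal standard (2–1000 pmol/mL standard curve). Cmax read from concentration–time curve; SEM, n = 4–6.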

[3] = Maximum concentration in plasma after administration of 4 umol/kg dose intravenously; assay type: ADME, organism-based; set-up: dose 4 umol/kg, route intravenous; details: iv; summary of the method: as §1
[4] = Bioavailability in rat (dose 10 uM/kg); assay type: ADME, organism-based; details: in vivo
Summary of the method: (§2)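 Male Sprague-Dawley rats; oral group starved 18 h, compared with iv dosing. Blood sampled up to 12 h, levels by GC/MS. Absolute oral availability F (po/iv) from ratio of AUCs of blood concentration–time curves, po n = 5, iv n = 3.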

[5] = Time taken to reach maximum concentration after administration of 4 umol/kg dose intravenously; assay type: ADME, organism-based; details: in vivo, iv
Summary of the method: (§3)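 Male Sprague-Dawley rats, starved 18 h for the oral arm, dosed iv or po. Blood sampled at intervals up to 12 h. Compound measured by GC/mass spectrometry against an internal standard, with a standard curve over 2–1000 pmol/mL in blank blood. tmax read from concentration–time curves, n = 4–6.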

[6] = Half life in plasma after administration of 4 umol/kg dose intravenously; assay type: ADME, organism-based; details: iv; summary of the method: as §1
[7] = Time taken to reach maximum concentration after administration of 10 umol/kg dose perorally; assay type: ADME, organism-based; details: in vivo, po; summary of the method: as §3
D(2) dopamine receptor = D(2) dopamine receptor (Rattus norvegicus, UniProt P61169); experiment: Displacement of the radioligand [3H]spiperone from D2 receptor
D(2) dopamine receptor, sequence (P61169 whole entry): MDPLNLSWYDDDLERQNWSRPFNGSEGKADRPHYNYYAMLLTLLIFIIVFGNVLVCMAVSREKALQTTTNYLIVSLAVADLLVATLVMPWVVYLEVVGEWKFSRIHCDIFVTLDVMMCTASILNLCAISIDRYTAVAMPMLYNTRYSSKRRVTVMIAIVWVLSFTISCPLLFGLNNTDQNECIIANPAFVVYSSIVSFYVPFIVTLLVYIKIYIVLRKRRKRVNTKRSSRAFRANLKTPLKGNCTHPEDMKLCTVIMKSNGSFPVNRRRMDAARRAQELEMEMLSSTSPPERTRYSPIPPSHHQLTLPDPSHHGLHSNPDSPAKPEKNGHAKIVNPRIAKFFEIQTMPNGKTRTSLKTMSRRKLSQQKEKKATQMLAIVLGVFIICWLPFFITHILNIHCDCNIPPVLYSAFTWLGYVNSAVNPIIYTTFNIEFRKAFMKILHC
Summary of the method: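 Rat striatal membranes in 50 mM potassium phosphate buffer, incubated with 0.5 nM [3H]spiperone (3 mg tissue) 10 min at 37 °C. Nonspecific binding defined with 10 μM 6,7-ADTN. IC50 converted to Ki by Cheng–Prusoff; 3–7 experiments, each concentration in triplicate.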

Rattus norvegicus [8] = experiment: Motor activity was measured by motility testing on injecting the compound subcutaneously into rats at the dose of 12.5 umol/kg; assay type: functional
Summary of the method: (§4)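 Rats given reserpine 5 mg/kg sc 18 h beforehand, then test compound sc in neck (n = 4). Placed singly in photocell motility meters straight after dosing; counts recorded for 30 min, gross behaviour observed throughout. Value as counts/30 min with SEM.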

Rattus norvegicus [9] = experiment: Ratio of the 5HTP-accumulation decrease in limbic regions after sc to that of po administration at 10 umol/kg; assay type: functional, Limbic system
Rattus norvegicus [10] = organism: Rattus norvegicus; experiment: The concentration yielding a half maximal decrease of the 5-HTP was determined in rat brain striatum.; assay type: functional
Rattus norvegicus [11] = experiment: The concentration yielding a half maximal decrease of the DOPA was determined in rat brain hemispheres; Inactive at 12.5 umol/kg; assay type: functional, organism-based
Summary of the method: (§5)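 Reserpine-pretreated (5 mg/kg sc, 18 h) male Sprague-Dawley rats, 200–300 g; compounds in saline given sc. DOPA and 5-HTP in limbic system, striatum and hemispheres measured by HPLC with electrochemical detection. Dose–response curves of 4–6 doses (n = 4) per area, fitted to variable-slope sigmoid on log data to give ED50.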

Rattus norvegicus [12] = organism: Rattus norvegicus; experiment: The concentration yielding a half maximal decrease of the DOPA was determined in rat brain striatum; assay type: functional; summary of the method: as §5
Rattus norvegicus [13] = organism: Rattus norvegicus; experiment: The concentration yielding a half maximal decrease of the 5-HTP was determined in rat brain hemispheres.; assay type: functional
Rattus norvegicus [14] = organism: Rattus norvegicus; experiment: The concentration yielding a half maximal decrease of the 5-HTP was determined in rat limbic system.; assay type: functional
Rattus norvegicus [15] = organism: Rattus norvegicus; experiment: The concentration yielding a half maximal decrease of the DOPA was determined in rat limbic system; assay type: functional
Rattus norvegicus [16] = organism: Rattus norvegicus; experiment: Log concentration to inhibit 5-HTP accumulation was determined in rat brain hemispheres; assay type: functional; summary of the method: as §5
Rattus norvegicus [17] = organism: Rattus norvegicus; experiment: Log concentration to inhibit 5-HTP accumulation was determined in rat limbic system; assay type: functional; summary of the method: as §5
Rattus norvegicus [18] = organism: Rattus norvegicus; experiment: Log concentration to inhibit DOPA accumulation was determined in rat brain striatum; assay type: functional; summary of the method: as §5
Rattus norvegicus [19] = organism: Rattus norvegicus; experiment: Log concentration to inhibit DOPA accumulation was determined in rat limbic system; assay type: functional; summary of the method: as §5
Rattus norvegicus [20] = organism: Rattus norvegicus; experiment: Log concentration to inhibit 5-HTP accumulation was determined in rat brain striatum; assay type: functional; summary of the method: as §5
[21] = Area under the curve after intravenous administration at a dose of 2 umol/kg; assay type: ADME; details: in vivo
[22] = Maximum concentration in plasma after administration of 2 umol/kg dose intravenously; assay type: ADME, organism-based; set-up: dose 2 umol/kg, route intravenous; details: iv
[23] = Half life in plasma after administration of 2 umol/kg dose intravenously; assay type: ADME, organism-based; details: iv
[24] = Time taken to reach maximum concentration after administration of 2 umol/kg dose intravenously; assay type: ADME, organism-based; details: in vivo, iv
Rattus norvegicus [25] = experiment: Ratio of the 5HTP-accumulation decrease in limbic regions after sc and po administration at 10 umol/kg; assay type: functional, Limbic system
Summary of the method: (§6)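 Ratio of ED50 for decrease of limbic 5-HTP accumulation after oral versus sc dosing in reserpine-pretreated rats; 5-HTP measured by HPLC with electrochemical detection.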

Rattus norvegicus [26] = organism: Rattus norvegicus; experiment: The concentration yielding a half maximal decrease of the 5-HTP was determined in rat brain striatum; assay type: functional; summary of the method: as §5
Rattus norvegicus [27] = experiment: The concentration yielding a half maximal decrease of the DOPA was determined in rat brain hemispheres; inactive at 12.5 umol/kg; assay type: functional, organism-based; summary of the method: as §5
Rattus norvegicus [28] = experiment: The concentration yielding a half maximal decrease of the DOPA was determined in rat brain striatum; inactive at 12.5 umol/kg; assay type: functional, organism-based
Rattus norvegicus [29] = organism: Rattus norvegicus; experiment: The concentration yielding a half maximal decrease of the 5-HTP was determined in rat brain hemispheres; assay type: functional; summary of the method: as §5
Rattus norvegicus [30] = organism: Rattus norvegicus; experiment: The concentration yielding a half maximal decrease of the 5-HTP was determined in rat limbic system; assay type: functional; summary of the method: as §5
Rattus norvegicus [31] = experiment: Motor activity was measured by motility testing on injecting the compound subcutaneously into rats at the dose of 12.5 uM/Kg; assay type: functional; summary of the method: as §4
Rattus norvegicus [32] = experiment: The concentration yielding a half maximal decrease of the DOPA was determined in rat limbic system; Partial response at 50 umol/kg; assay type: functional, organism-based
Rattus norvegicus [33] = experiment: The concentration yielding a half maximal decrease of the 5-HTP was determined in rat limbic system; Partial response at 50 umol/kg; assay type: functional, organism-based; summary of the method: as §5
Rattus norvegicus [34] = experiment: The concentration yielding a half maximal decrease of the DOPA was determined in rat brain striatum; Partial response at 50 umol/kg; assay type: functional, organism-based
Rattus norvegicus [35] = experiment: The concentration yielding a half maximal decrease of the 5-HTP was determined in rat brain hemispheres; inactive at 50 umol/kg; assay type: functional, organism-based; summary of the method: as §5
Rattus norvegicus [36] = experiment: The concentration yielding a half maximal decrease of the 5-HTP was determined in rat brain striatum; inactive at 50 umol/kg; assay type: functional, organism-based; summary of the method: as §5
Rattus norvegicus [37] = experiment: The concentration yielding a half maximal decrease of the DOPA was determined in rat brain hemispheres; inactive at 50 umol/kg; assay type: functional, organism-based; summary of the method: as §5
Rattus norvegicus [38] = experiment: The concentration yielding a half maximal decrease of the 5-HTP was determined in rat limbic system; inactive at 11 umol/kg; assay type: functional, organism-based; summary of the method: as §5
Rattus norvegicus [39] = experiment: The concentration yielding a half maximal decrease of the DOPA was determined in rat brain hemispheres; inactive at 11 umol/kg; assay type: functional, organism-based; summary of the method: as §5
Rattus norvegicus [40] = organism: Rattus norvegicus; experiment: The concentration yielding a half maximal decrease of the DOPA was determined in rat brain striatum. pED50 values in parenthesis; assay type: functional
Rattus norvegicus [41] = experiment: The concentration yielding a half maximal decrease of the 5-HTP was determined in rat brain hemispheres; inactive at 11 umol/kg; assay type: functional, organism-based; summary of the method: as §5
Rattus norvegicus [42] = experiment: The concentration yielding a half maximal decrease of the 5-HTP was determined in rat brain striatum; inactive at 11 umol/kg; assay type: functional, organism-based; summary of the method: as §5
Rattus norvegicus [43] = organism: Rattus norvegicus; experiment: The concentration yielding a half maximal decrease of the DOPA was determined in rat limbic system. pED50 values in parenthesis; assay type: functional
Rattus norvegicus [44] = experiment: Motor activity was measured by motility testing on injecting the compound subcutaneously into rats at the dose of 0.02 umol/kg (1a) and 3.5 umol/kg (1b)
[45] = Bioavailability in rats after 5 mg/kg (i.v.) and 40 mg/kg (p.o.) administration; assay type: ADME, organism-based; details: rat, in vivo, po; summary of the method: as §2
Rattus norvegicus [46] = experiment: Ratio of the 5HTP-accumulation decrease in limbic regions of oral to that of sc administration; assay type: functional, Limbic system; summary of the method: as §6
Rattus norvegicus [47] = experiment: The concentration yielding a half maximal decrease of the DOPA was determined in rat brain hemispheres; inactive at 3.1 umol/kg; assay type: functional, organism-based; summary of the method: as §5
Rattus norvegicus [48] = experiment: The concentration yielding a half maximal decrease of the DOPA was determined in rat brain striatum; inactive at 3.1 umol/kg; assay type: functional, organism-based
[49] = Half life in plasma after administration of 2 umol/kg dose perorally; assay type: ADME, organism-based; details: po
Rattus norvegicus [50] = experiment: The concentration yielding a half maximal decrease of the DOPA was determined in rat limbic system; inactive at 3.1 umol/kg; assay type: functional, organism-based

SMILES | Cmax [2] [nM] | bioavailability [4] [%] | Tmax [7] [h] | Ki (D(2) dopamine receptor) [nM] | ED50 (Rattus norvegicus [15]) [µmol/kg] | pED50 (Rattus norvegicus [16]) | pED50 (Rattus norvegicus [17]) | pED50 (Rattus norvegicus [19]) | pED50 (Rattus norvegicus [20]) | AUC [21] [pM/kg] | Cmax [22] [nM] | Tmax [24] [min] | ED50 (Rattus norvegicus [26]) [µmol/kg] | ED50 (Rattus norvegicus [29]) [µmol/kg] | ED50 (Rattus norvegicus [30]) [µmol/kg] | Counts/30 min (Rattus norvegicus [44]) | other results
CCCN(CCC)[C@@H]1CCc2ccc3[nH]c(C#N)cc3c2C1 [U-92,016-A] | 1120 | 63 | 1.25 | 538 | 2.01 | 6.56 | 6.67 | 5.69 | 7.1 | – | – | – | – | – | – | – | AUC [1]: 1817 pM/kg; Cmax [3]: 2570 nM; Tmax [5]: 4 min; half-life [6]: 1.5 h; Activity (Rattus norvegicus [8]): 194 Counts 30min-1; ED50 (Rattus norvegicus [9]): 55%; ED50 (Rattus norvegicus [10]): 0.079 µmol/kg; ED50 (Rattus norvegicus [11]): inactive; ED50 (Rattus norvegicus [12]): 3.36 µmol/kg; ED50 (Rattus norvegicus [13]): 0.28 µmol/kg; ED50 (Rattus norvegicus [14]): 0.21 µmol/kg; pED50 (Rattus norvegicus [18]): 5.47
CCCN(CCC)[C@H]1CCc2ccc3[nH]cc(C=O)c3c2C1 | 606 | 72 | 0.8 | 3590 | 4.33 | 7.49 | 6.94 | 5.36 | 8.28 | 607 | 849 | 2 | 0.052 | 0.032 | 0.11 | – | half-life [23]: 1 h; Counts/30 min (Rattus norvegicus [8]): 413; ED50 (Rattus norvegicus [25]): 18%; ED50 (Rattus norvegicus [27]): inactive; ED50 (Rattus norvegicus [28]): inactive
CCCN(CCC)C1CCc2cc3cc[nH]c3cc2C1 (centres undefined) | – | – | – | – | – | – | – | – | – | – | – | – | – | – | – | – | Activity (Rattus norvegicus [31]): 51 Counts 30min-1; ED50 (Rattus norvegicus [32]): Weak activity; ED50 (Rattus norvegicus [33]): Weak activity; ED50 (Rattus norvegicus [34]): Weak activity; ED50 (Rattus norvegicus [35]): inactive; ED50 (Rattus norvegicus [36]): inactive; ED50 (Rattus norvegicus [37]): inactive
CCCN(CCC)C1CCc2ccc(O)cc2C1 (centres undefined) | – | – | – | – | – | – | – | – | – | – | – | – | – | – | – | 170 | ED50 (Rattus norvegicus [38]): inactive; ED50 (Rattus norvegicus [39]): inactive; ED50 (Rattus norvegicus [40]): 0.03 µmol/kg; ED50 (Rattus norvegicus [41]): inactive; ED50 (Rattus norvegicus [42]): inactive; ED50 (Rattus norvegicus [43]): 0.027 µmol/kg
CCCN(CCC)[C@@H]1CCc2ccc3[nH]cc(C=O)c3c2C1 | 108 | – | 2.5 | 382 | – | 6.34 | 7.14 | – | 6.91 | 431 | 712 | 2 | 0.12 | 0.45 | 0.072 | 162 | bioavailability [45]: 46%; ED50 (Rattus norvegicus [46]): 15%; ED50 (Rattus norvegicus [47]): inactive; ED50 (Rattus norvegicus [48]): inactive; half-life [49]: 1.5 h; ED50 (Rattus norvegicus [50]): inactive
